Calls of active or inactive are those of the source. No cut-off for these calls is given here.

Sequence of Cytochrome P450 2C9 (P11712 whole entry): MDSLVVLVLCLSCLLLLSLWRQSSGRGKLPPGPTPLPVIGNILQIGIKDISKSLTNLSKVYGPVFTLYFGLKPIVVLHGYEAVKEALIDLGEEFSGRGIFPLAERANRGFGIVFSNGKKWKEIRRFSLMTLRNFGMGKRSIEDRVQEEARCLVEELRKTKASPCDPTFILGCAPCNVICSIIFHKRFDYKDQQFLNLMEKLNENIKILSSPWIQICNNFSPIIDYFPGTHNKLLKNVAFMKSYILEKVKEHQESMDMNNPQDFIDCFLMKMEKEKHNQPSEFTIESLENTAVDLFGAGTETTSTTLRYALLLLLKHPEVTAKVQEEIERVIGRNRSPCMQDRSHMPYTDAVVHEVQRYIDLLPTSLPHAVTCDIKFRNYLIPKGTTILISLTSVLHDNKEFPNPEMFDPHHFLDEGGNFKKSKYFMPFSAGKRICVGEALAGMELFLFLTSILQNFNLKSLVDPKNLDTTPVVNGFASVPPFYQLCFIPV
Sequence of Voltage-gated inwardly rectifying potassium channel KCNH2 (Q12809 whole entry): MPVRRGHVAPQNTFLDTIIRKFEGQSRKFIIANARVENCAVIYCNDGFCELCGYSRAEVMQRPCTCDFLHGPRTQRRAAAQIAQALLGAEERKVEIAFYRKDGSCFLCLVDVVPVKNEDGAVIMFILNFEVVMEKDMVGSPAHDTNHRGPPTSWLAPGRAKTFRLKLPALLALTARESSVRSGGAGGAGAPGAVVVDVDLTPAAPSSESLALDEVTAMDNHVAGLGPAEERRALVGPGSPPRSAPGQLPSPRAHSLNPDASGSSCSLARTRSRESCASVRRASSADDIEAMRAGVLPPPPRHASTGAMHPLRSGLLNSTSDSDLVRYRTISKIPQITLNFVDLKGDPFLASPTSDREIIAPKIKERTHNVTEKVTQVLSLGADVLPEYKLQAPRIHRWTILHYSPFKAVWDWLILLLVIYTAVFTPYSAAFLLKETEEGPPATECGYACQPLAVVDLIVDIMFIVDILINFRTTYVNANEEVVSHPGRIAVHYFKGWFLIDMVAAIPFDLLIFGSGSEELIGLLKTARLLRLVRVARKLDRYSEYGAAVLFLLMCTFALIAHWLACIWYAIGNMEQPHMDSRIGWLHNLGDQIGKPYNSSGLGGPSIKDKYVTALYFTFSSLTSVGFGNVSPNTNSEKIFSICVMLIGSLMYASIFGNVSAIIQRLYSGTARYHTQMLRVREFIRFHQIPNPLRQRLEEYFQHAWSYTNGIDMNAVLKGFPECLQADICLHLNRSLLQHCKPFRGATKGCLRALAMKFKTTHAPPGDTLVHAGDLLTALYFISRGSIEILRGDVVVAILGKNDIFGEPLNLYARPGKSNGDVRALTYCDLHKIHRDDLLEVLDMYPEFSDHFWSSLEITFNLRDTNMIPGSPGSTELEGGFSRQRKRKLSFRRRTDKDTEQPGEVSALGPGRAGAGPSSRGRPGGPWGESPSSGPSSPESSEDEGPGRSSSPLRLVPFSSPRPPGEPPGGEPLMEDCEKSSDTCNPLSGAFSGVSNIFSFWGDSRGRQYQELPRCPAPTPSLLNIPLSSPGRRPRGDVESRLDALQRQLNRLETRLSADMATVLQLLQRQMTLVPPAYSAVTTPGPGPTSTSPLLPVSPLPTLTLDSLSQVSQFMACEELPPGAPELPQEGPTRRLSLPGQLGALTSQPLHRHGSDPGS
Sequence of Cytochrome P450 2D6 (P10635 whole entry): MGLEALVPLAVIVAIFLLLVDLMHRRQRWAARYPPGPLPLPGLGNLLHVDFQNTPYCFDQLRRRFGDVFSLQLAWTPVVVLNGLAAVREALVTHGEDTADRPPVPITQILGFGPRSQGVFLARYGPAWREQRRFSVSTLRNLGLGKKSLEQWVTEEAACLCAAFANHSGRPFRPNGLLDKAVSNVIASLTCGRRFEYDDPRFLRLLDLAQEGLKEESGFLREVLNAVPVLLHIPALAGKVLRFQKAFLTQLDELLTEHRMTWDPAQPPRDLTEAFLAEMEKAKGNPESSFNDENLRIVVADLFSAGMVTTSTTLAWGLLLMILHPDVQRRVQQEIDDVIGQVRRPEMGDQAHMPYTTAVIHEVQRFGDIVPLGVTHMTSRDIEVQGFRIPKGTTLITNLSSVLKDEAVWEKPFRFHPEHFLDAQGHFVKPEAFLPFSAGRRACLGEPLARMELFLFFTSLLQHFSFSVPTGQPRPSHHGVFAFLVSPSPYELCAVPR

The test system of the first series is Trypanosoma cruzi. Kind of series: Growth inhibition of trypomastigote form of Trypanosoma cruzi Y infected in human U2OS cells at 50 uM measured after 72 hrs by DRAQ5 DNA dye based confocal microscopic analysis relative to control. Type of series: organism-based. The note with it: Trypanosoma cruzi, Y, U2OS, read-out: GI.
For the compound `Nc1nc2ccc(SCc3ccc(C(=O)NCc4ccccc4)cc3)cc2s1`, the inhibition at 50 µM was 19.2%.

As for `COc1ccc(CN(Cc2ccc(Cl)c(Cl)c2)C(=O)c2ccc3nc(N)sc3c2)cc1OC`, the inhibition at 50 µM was 47.9%.

A further series deals with Leishmania infantum. Description: Growth inhibition of luciferase expressing Leishmania infantum axenic amastigotes infected in human THP1 cells at 10 uM measured after 72 hrs by steady-glo luminescence assay relative to control. Type of series: organism-based. As to conditions: Leishmania infantum, THP-1, 72 h; read-out: GI.
Turning to `COc1ccc(CN(Cc2ccc(Cl)c(Cl)c2)C(=O)c2ccc3nc(N)sc3c2)cc1OC`, the inhibition at 10 µM amounted to 9%.

The series is the same for the next values; noted with them: leishmania infantum, 72 h, 10 µM.
Regarding `Nc1nc2ccc(SCc3ccc(C(=O)NCc4ccccc4)cc3)cc2s1`, the “growth inhibition (GI)” value is given as “Non-Toxic”.

The next series has as its target T1, Pteridine reductase 1 (Leishmania major, UniProt Q01782).
T1 sequence (Q01782 whole entry): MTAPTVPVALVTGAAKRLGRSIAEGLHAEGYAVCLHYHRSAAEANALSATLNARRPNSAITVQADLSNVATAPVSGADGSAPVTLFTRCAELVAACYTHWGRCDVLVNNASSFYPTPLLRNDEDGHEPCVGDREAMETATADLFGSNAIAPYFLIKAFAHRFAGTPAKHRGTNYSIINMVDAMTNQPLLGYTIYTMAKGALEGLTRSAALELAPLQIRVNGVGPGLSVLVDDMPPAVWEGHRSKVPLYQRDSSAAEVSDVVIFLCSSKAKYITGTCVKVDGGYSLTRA
Description: Inhibition of Leishmania major pteridine reductase 1 using di-hydrobiopterine as substrate in presence of NADPH.
Details: not given
In a few lines: (§1)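 Photometric PTR1 assay with NADPH and dihydrobiopterin substrate. H₄B formation is coupled non-enzymatically to cytochrome c reduction, read as signal increase at 550 nm.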
Broadly, the IC50 is the concentration at which inhibition is half-maximal. As for `COc1ccc(CN(Cc2ccc(Cl)c(Cl)c2)C(=O)c2ccc3nc(N)sc3c2)cc1OC`, the IC50 result is given as “Not Active”.

Staying with this series, now noted: read-out: IC50.
For the compound `Nc1nc2ccc(SCc3ccc(C(=O)NCc4ccccc4)cc3)cc2s1`, the IC50 was determined as 30 µM.

Biological target in the next series: not listed separately
Description: Inhibition of N-terminal His-tagged Trypanosoma brucei pteridine reductase 1 using di-hydrobiopterine as substrate measured at 1 min interval for 50 mins in presence of NADPH.
Details: not given
The method, boiled down: as §1
Consider `Nc1nc2ccc(SCc3ccc(C(=O)NCc4ccccc4)cc3)cc2s1`, for which the IC50 came out at 0.5 µM.

As for `COc1ccc(CN(Cc2ccc(Cl)c(Cl)c2)C(=O)c2ccc3nc(N)sc3c2)cc1OC`, the IC50 stood at 15.9 µM.

A further series has as its system Trypanosoma brucei. Kind of series: Inhibition of N-terminal His-tagged Trypanosoma brucei pteridine reductase 1 at 50 uM using di-hydrobiopterine as substrate measured at 1 min interval for 50 mins in presence of NADPH relative to control.
Details: not given
In a few lines: as §1
`Nc1nc2ccc(SCc3ccc(C(=O)NCc4ccccc4)cc3)cc2s1`: the inhibition was over 60%.

For `COc1ccc(CN(Cc2ccc(Cl)c(Cl)c2)C(=O)c2ccc3nc(N)sc3c2)cc1OC`, the inhibition is over 60%.

Another series relates to Trypanosoma brucei. Kind of series: Growth inhibition of Trypanosoma brucei bloodstream forms measured after 72 hrs by resazurin-based fluorescence assay. Type of series: organism-based.
Details: not given
In a few lines:
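Mid-log bloodstream-form T. brucei were seeded at a final 5 x 10^3/mL in supplemented HMI-9 with serial compound dilutions. Cultures ran 72 h at 37 °C, 5% CO₂, then 4 h more after resazurin. Fluorescence was read at ex 540/em 620 nm, and EC₅₀ was fitted by non-linear regression.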
What is called EC50 is the midpoint of the concentration-response curve. A low value points to an effect from little substance. `COc1ccc(CN(Cc2ccc(Cl)c(Cl)c2)C(=O)c2ccc3nc(N)sc3c2)cc1OC` came in with an EC50 of 9.7 µM.

The next series has as its target T2, Pteridine reductase 1 (Leishmania major) (UniProt Q01782).
T2 sequence (whole entry): T1 sequence (Q01782 whole entry)
Description: Inhibition of Leishmania major pteridine reductase 1 at 50 uM using di-hydrobiopterine as substrate in presence of NADPH relative to control.
Details: not given
The method, boiled down: as §1
Regarding `Nc1nc2ccc(SCc3ccc(C(=O)NCc4ccccc4)cc3)cc2s1`, the inhibition was over 60%.

For the compound `COc1ccc(CN(Cc2ccc(Cl)c(Cl)c2)C(=O)c2ccc3nc(N)sc3c2)cc1OC`, the inhibition result is “inactive”.

Another series relates to Trypanosoma brucei. Kind of series: Growth inhibition of Trypanosoma brucei bloodstream forms at 10 uM measured after 72 hrs by resazurin-based fluorescence assay relative to control. As to conditions: Trypanosoma brucei, read-out: GI. It is filed as organism-based. A general note: Alamar Blue is a resazurin reagent that responds to reducing activity.
In the case of `Nc1nc2ccc(SCc3ccc(C(=O)NCc4ccccc4)cc3)cc2s1`, the inhibition at 10 µM lay within 26 to 33%.

`COc1ccc(CN(Cc2ccc(Cl)c(Cl)c2)C(=O)c2ccc3nc(N)sc3c2)cc1OC`: the inhibition at 10 µM was over 60%.

The test system of another series is Trypanosoma brucei. Description: Inhibition of PTR1 in Trypanosoma brucei bloodstream forms assessed as potentiation of methotrexate-induced parasitic cell growth inhibition at 10 uM measured after 72 hrs by resazurin-based fluorescence assay (reference value: 19 +/- 6%).
Details: not given
The method, boiled down: (§2)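 Bloodstream-form T. brucei resazurin assay: 72 h at 37 °C, 5% CO₂, then fluorescence at ex 540/em 620 nm. Benzothiazole was tested at 10 μM alone and with 4 μM methotrexate. The index is the combination's activity divided by the sum of the activities of 10 μM benzothiazole and 4 μM methotrexate given separately.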
For the compound `Nc1nc2ccc(SCc3ccc(C(=O)NCc4ccccc4)cc3)cc2s1`, the growth inhibition (GI) is 80%.

For another series, the system named is Trypanosoma brucei. Kind of series: Inhibition of PTR1 in Trypanosoma brucei bloodstream forms assessed as potentiation of methotrexate-induced parasitic cell growth inhibition by measuring potentiation index at 10 uM measured after 72 hrs by resazurin-based fluorescence assay relative to control (methotrexate). It is filed as functional.
Details: not given
The method, boiled down:
as §2
In the case of `Nc1nc2ccc(SCc3ccc(C(=O)NCc4ccccc4)cc3)cc2s1`, the Ratio was 1.6.

A further series has as its target Voltage-gated inwardly rectifying potassium channel KCNH2 (Homo sapiens, UniProt Q12809). Description: Displacement of Tracer Red from human ERG by fluorescence polarization assay.
Details: not given
On the technique in general: In fluorescence polarisation assays a small probe gives low polarisation when free and higher when bound to something large.
Consider `Nc1nc2ccc(SCc3ccc(C(=O)NCc4ccccc4)cc3)cc2s1`, for which the IC50 is over 25 µM.

As for `COc1ccc(CN(Cc2ccc(Cl)c(Cl)c2)C(=O)c2ccc3nc(N)sc3c2)cc1OC`, the IC50 is over 25 µM.

A further series deals with T3, Cytochrome P450 1A2 (Homo sapiens, UniProt P05177).
T3 sequence (P05177 whole entry): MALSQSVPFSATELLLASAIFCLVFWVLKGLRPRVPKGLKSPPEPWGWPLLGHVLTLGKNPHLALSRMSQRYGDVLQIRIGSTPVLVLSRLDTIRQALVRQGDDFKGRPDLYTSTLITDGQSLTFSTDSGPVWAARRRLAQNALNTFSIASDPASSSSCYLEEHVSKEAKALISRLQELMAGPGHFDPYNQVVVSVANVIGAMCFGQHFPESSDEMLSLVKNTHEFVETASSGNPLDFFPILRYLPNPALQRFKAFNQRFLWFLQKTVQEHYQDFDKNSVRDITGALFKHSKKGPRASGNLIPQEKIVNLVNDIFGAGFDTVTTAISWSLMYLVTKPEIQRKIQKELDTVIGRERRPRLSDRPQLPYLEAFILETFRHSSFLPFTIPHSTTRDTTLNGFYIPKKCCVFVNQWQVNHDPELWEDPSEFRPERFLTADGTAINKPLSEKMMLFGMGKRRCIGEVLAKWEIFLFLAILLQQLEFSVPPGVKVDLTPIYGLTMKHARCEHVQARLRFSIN
Kind of series: Inhibition of human CYP1A2 expressed in baculovirus infected insect cells using beetle D-luciferin as substrate preincubated for 30 mins followed by NADPH addition and measured after 30 mins by CYP450-Glo assay.
Details: not given
`Nc1nc2ccc(SCc3ccc(C(=O)NCc4ccccc4)cc3)cc2s1` came in with an IC50 of over 25 µM.

Compound `COc1ccc(CN(Cc2ccc(Cl)c(Cl)c2)C(=O)c2ccc3nc(N)sc3c2)cc1OC` yielded an IC50 of over 25 µM.

The next series concerns the target Cytochrome P450 2C9 (Homo sapiens, UniProt P11712). Kind of series: Inhibition of human CYP2C9 expressed in baculovirus infected insect cells using beetle D-luciferin as substrate preincubated for 30 mins followed by NADPH addition and measured after 30 mins by CYP450-Glo assay.
Details: not given
Turning to `Nc1nc2ccc(SCc3ccc(C(=O)NCc4ccccc4)cc3)cc2s1`, the IC50 is under 10 µM.

As for `COc1ccc(CN(Cc2ccc(Cl)c(Cl)c2)C(=O)c2ccc3nc(N)sc3c2)cc1OC`, the IC50 is under 10 µM.

In a further series the target is Cytochrome P450 2C19 (Homo sapiens, UniProt P33261). Description: Inhibition of human CYP2C19 expressed in baculovirus infected insect cells using beetle D-luciferin as substrate preincubated for 30 mins followed by NADPH addition and measured after 30 mins by CYP450-Glo assay.
Sequence of Cytochrome P450 2C19 (P33261 whole entry): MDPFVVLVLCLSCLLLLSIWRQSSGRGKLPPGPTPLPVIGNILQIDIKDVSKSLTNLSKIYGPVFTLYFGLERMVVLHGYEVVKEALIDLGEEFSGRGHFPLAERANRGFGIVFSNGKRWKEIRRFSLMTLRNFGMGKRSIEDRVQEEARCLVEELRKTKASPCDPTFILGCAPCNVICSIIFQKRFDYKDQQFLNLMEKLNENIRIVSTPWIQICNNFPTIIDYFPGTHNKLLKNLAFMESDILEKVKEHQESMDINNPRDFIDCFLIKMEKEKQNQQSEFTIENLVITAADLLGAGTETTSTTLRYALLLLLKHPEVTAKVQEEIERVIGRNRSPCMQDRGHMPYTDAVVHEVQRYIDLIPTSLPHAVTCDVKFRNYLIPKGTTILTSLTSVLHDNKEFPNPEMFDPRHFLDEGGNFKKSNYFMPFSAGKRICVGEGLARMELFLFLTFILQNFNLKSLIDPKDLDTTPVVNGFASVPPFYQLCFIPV
Details: not given
Consider `Nc1nc2ccc(SCc3ccc(C(=O)NCc4ccccc4)cc3)cc2s1`, for which the IC50 was under 10 µM.

As for `COc1ccc(CN(Cc2ccc(Cl)c(Cl)c2)C(=O)c2ccc3nc(N)sc3c2)cc1OC`, the IC50 is under 10 µM.

Another series has as its target Cytochrome P450 2D6 (Homo sapiens, UniProt P10635). Kind of series: Inhibition of human CYP2D6 expressed in baculovirus infected insect cells using beetle D-luciferin as substrate preincubated for 30 mins followed by NADPH addition and measured after 30 mins by CYP450-Glo assay.
Details: not given
In turn, `Nc1nc2ccc(SCc3ccc(C(=O)NCc4ccccc4)cc3)cc2s1` came in with an IC50 of under 10 µM.

On to `COc1ccc(CN(Cc2ccc(Cl)c(Cl)c2)C(=O)c2ccc3nc(N)sc3c2)cc1OC`, for which the IC50 is under 10 µM.

In a further series the target is Cytochrome P450 3A4 (Homo sapiens, UniProt P08684). Kind of series: Inhibition of human CYP3A4 expressed in baculovirus infected insect cells using beetle D-luciferin as substrate preincubated for 30 mins followed by NADPH addition and measured after 30 mins by CYP450-Glo assay.
Sequence of Cytochrome P450 3A4 (P08684 whole entry): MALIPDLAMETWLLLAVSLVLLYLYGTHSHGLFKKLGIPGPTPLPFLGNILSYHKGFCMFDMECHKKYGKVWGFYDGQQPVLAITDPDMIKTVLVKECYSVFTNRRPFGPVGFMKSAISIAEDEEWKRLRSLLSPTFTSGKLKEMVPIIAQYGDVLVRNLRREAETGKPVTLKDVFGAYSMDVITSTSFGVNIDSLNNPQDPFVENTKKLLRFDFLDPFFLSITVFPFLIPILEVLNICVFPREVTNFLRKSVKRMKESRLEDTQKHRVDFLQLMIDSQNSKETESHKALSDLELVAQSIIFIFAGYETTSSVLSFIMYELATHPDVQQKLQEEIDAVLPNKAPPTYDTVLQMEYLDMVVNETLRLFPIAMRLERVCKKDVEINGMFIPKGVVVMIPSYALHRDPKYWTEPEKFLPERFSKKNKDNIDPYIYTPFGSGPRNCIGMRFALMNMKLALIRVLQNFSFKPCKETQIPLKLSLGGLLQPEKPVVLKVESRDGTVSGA
Details: not given
The compound `Nc1nc2ccc(SCc3ccc(C(=O)NCc4ccccc4)cc3)cc2s1` registered an IC50 of under 10 µM.

For the compound `COc1ccc(CN(Cc2ccc(Cl)c(Cl)c2)C(=O)c2ccc3nc(N)sc3c2)cc1OC`, the IC50 is under 10 µM.

System in another series: not listed separately
Kind of series: Cytotoxicity against human A549 cells after 48 hrs by Celltiter-glo assay.
Details: not given
Type of series: cell-based.
By GI50 is commonly meant the concentration that inhibits growth by half. As to `Nc1nc2ccc(SCc3ccc(C(=O)NCc4ccccc4)cc3)cc2s1`, the GI50 at 48 h was under 10 µM.

In turn, `COc1ccc(CN(Cc2ccc(Cl)c(Cl)c2)C(=O)c2ccc3nc(N)sc3c2)cc1OC` yielded a GI50 at 48 h of over 25 µM.

System in a further series: not listed separately
Description: Cytotoxicity against human THP1 cells after 72 hrs by MTT assay. It is filed as cell-based, THP-1. As to conditions: read-out: NOAEL.
In the case of `Nc1nc2ccc(SCc3ccc(C(=O)NCc4ccccc4)cc3)cc2s1`, the MNTC at 72 h lay within 10 to 25 µM.

Take `COc1ccc(CN(Cc2ccc(Cl)c(Cl)c2)C(=O)c2ccc3nc(N)sc3c2)cc1OC`: the MNTC at 72 h lay within 10 to 25 µM.

System in a further series: not listed separately
Kind of series: Cytotoxicity against human U2OS cells assessed as reduction in cell number. Type of series: cell-based.
Details: not given
Consider `Nc1nc2ccc(SCc3ccc(C(=O)NCc4ccccc4)cc3)cc2s1`, for which the GI50 is over 25 µM.

On to `COc1ccc(CN(Cc2ccc(Cl)c(Cl)c2)C(=O)c2ccc3nc(N)sc3c2)cc1OC`, for which the GI50 is over 25 µM.

System in another series: not listed separately
Kind of series: Mitochondrial toxicity in human 786-O cells measured after 6 hrs by MitoTracker Red chloromethyl-X-rosamine based assay.
Details: not given
It is filed as cell-based, 786-0.
`Nc1nc2ccc(SCc3ccc(C(=O)NCc4ccccc4)cc3)cc2s1`: the IC50 at 6 h was over 25 µM.

The compound `COc1ccc(CN(Cc2ccc(Cl)c(Cl)c2)C(=O)c2ccc3nc(N)sc3c2)cc1OC` had an IC50 at 6 h of 10 to 25 µM.

System in the next series: not listed separately
Kind of series: Selectivity ratio of IC50 for Leishmania major pteridine reductase 1 to IC50 for N-terminal His-tagged Trypanosoma brucei pteridine reductase 1.
Details: not given
On to `Nc1nc2ccc(SCc3ccc(C(=O)NCc4ccccc4)cc3)cc2s1`, for which the Ratio IC50 fell in the range of 2 to 100.

On to `COc1ccc(CN(Cc2ccc(Cl)c(Cl)c2)C(=O)c2ccc3nc(N)sc3c2)cc1OC`, for which the Ratio IC50 fell in the range of 2 to 100.

These data come from ChEMBL document CHEMBL4387708, “Enhancement of Benzothiazoles as Pteridine Reductase-1 Inhibitors for the Treatment of Trypanosomatidic Infections” (J Med Chem, 2019).
